Tests used:
Type in all cases: functional
Klebsiella pneumoniae [1] = test: Antimicrobial activity against Klebsiella pneumoniae isolate KpKPC expressing multidrug-resistant blaKPC gene assessed as susceptible isolates by Etest
Method in brief: (§1)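 Etest of fosfomycin MICs, with MICs rounded up to the next doubling concentration (e.g., 48 to 64 μg/ml). E. coli ATCC 25922 and P. aeruginosa ATCC 27853 included as controls. Isolates categorised as susceptible or resistant.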

Klebsiella pneumoniae [2] = test: Antimicrobial activity against Klebsiella pneumoniae isolate KpKPC expressing multidrug-resistant blaKPC gene assessed as susceptible isolates by disk diffusion method
Method in brief: (§2)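 Fosfomycin disk diffusion with inhibition zone diameters read in mm and interpreted as susceptible, intermediate or resistant. E. coli ATCC 25922 and P. aeruginosa ATCC 27853 run as controls.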

Klebsiella pneumoniae [3] = test: Antimicrobial activity against Klebsiella pneumoniae isolate KpKPC expressing multidrug-resistant blaKPC gene assessed as resistant isolates by Etest; method in brief: as §1
Klebsiella pneumoniae [4] = test: Antimicrobial activity against Klebsiella pneumoniae isolate KpKPC expressing multidrug-resistant blaKPC gene assessed as resistant isolates by disk diffusion method; method in brief: as §2

Structure (SMILES): C[C@@H]1O[C@@H]1P(=O)(O)O [FOSFOMYCIN]
- Activity (Klebsiella pneumoniae [1]): 61.8%
- Activity (Klebsiella pneumoniae [2]): 63.2%
- Activity (Klebsiella pneumoniae [3]): 14.7%
- Activity (Klebsiella pneumoniae [4]): 2.9%
